Among the data in ChEMBL document CHEMBL4428067, “Drug Discovery against Psoriasis: Identification of a New Potent FMS-like Tyrosine Kinase 3 (FLT3) Inhibitor, 1-(4-((1H-Pyrazolo[3,4-d]pyrimidin-4-yl)oxy)-3-fluorophenyl)-3-(5-(tert-butyl)isoxazol-3-yl)urea, That Showed Potent Activity in a Psoriatic Animal Model” (J Med Chem, 2016) are Activity and inhibition values, retold here.

Experiment [1] is filed under the species Mus musculus. Nature of the experiment: Antipsoriatic activity in K14-VEGF transgenic mouse model of psoriasis assessed as decrease in CD8 expression in psoriatic lesion at 0.05% applied tropically over lesion for continuous 29 days by immunohistochemical analysis relative to vehicle control. Type of experiment: functional. Further details: scale not given: the % may be the effect or the level left. Put shortly: (§1)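 K14-VEGF mice were treated topically with 0.05% cream or vehicle for 29 days, n=3 per group. Ear skin was paraffin-embedded, cut into 4-µm sections and immunostained. Staining was quantified in 5 random fields, reported as mean ± SD.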

In experiment [2] the target is T1, Receptor-type tyrosine-protein kinase FLT3 (Mus musculus) (UniProt Q00342).
T1 sequence (whole entry): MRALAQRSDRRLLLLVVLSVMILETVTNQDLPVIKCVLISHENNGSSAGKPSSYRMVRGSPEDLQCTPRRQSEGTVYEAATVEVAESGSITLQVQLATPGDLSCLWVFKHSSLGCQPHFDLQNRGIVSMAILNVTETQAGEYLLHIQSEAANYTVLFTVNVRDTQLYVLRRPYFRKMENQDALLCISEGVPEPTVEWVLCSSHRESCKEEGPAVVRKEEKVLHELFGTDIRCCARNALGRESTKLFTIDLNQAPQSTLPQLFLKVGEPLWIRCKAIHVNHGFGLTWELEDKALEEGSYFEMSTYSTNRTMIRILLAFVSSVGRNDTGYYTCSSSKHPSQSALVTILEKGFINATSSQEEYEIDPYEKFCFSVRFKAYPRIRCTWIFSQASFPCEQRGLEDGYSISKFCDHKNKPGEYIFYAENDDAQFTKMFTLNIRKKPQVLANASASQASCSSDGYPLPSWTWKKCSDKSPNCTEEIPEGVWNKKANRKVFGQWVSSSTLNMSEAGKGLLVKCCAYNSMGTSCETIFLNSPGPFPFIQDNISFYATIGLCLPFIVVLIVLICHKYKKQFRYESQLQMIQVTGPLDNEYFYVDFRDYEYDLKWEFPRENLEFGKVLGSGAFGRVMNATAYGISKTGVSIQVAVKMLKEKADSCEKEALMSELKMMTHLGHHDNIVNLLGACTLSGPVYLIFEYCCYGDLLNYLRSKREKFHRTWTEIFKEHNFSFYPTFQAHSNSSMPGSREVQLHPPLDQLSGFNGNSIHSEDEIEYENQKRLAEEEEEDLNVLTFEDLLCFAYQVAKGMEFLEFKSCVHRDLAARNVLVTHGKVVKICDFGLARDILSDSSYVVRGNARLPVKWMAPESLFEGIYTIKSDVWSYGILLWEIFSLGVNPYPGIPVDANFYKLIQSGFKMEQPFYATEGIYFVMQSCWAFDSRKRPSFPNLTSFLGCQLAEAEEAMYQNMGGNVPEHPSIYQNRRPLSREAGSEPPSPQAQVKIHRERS
Nature of the experiment: Inhibition of FLT3 in mouse BMDCs assessed as suppression of STAT3 phosphorylation at 10 and 100 nM treated on day 9 post 9 days of FLT3L-stimulation measured after 1 hr by Western blot analysis. Put shortly: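 Bone marrow cells were cultured 9 days with FLT3L in supplemented RPMI-1640, then exposed to compound or 0.1% DMSO for 1 h on day 9. Whole cells were lysed and immunoblotted with rabbit antibodies to STAT3, STAT5, pSTAT3 and pSTAT5. Three independent experiments.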

In experiment [3] the target is T1, Receptor-type tyrosine-protein kinase FLT3 (Mus musculus). Nature of the experiment: Inhibition of FLT3 in Balb/c mouse BMDCs assessed as suppression of FLT3L-induced pDC formation measured as upper left quadrant cells level treated on day 9 post 9 days of FLT3L-stimulation measured after 24 hrs by CD11c PerCP and CD45R/B220 FITC staining based flow cytometric analysis (reference value: 45.8%). Further details: scale not given: the % may be the effect or the level left. Put shortly: (§2)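 BALB/c bone marrow cells were cultured at 1×10^6/ml with FLT3L in supplemented RPMI-1640 for 9 days. Compound in DMSO or 0.1% DMSO was added on day 9 for 24 h. Cells were stained for 30 min with CD11c PerCP plus B220 FITC (pDC: CD11c+ B220+) or MHC II FITC (mDC: CD11c+ MHC II+), then analysed by flow cytometry. Three independent experiments.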
(In general: A flow cytometer gives signals particle by particle.)

For experiment [4], the species on record is Mus musculus. Nature of the experiment: Antipsoriatic activity in K14-VEGF transgenic mouse model of psoriasis assessed as upper left quadrant DC cells expressing FLT3 and CD11c in psoriatic plaque lesion at 0.05% applied tropically over lesion for continuous 29 days by flow cytometric analysis (reference value: 8.83%). Type of experiment: functional.

The species named for experiment [5] is Mus musculus. Nature of the experiment: Antipsoriatic activity in K14-VEGF transgenic mouse model of psoriasis assessed as upper left quadrant FLT3+/CD11c+/B220+ pDC cells in psoriatic plaque lesion at 0.05% applied tropically over lesion for continuous 29 days by flow cytometric analysis (reference value: 36.1%). It is filed as functional.
For experiment [6], the system named is BMDC. Nature of the experiment: Decrease in IL23 level in Balb/c mouse BMDCs at 10 nM treated on day 9 post 9 days of FLT3L-stimulation measured after 12 hrs by ELISA. Type of experiment: functional, cell-based. Put shortly: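 BALB/c bone marrow cells were plated at 1×10^6/ml in RPMI-1640 with 10% FCS, 10^-4 M 2-ME, pyruvate, antibiotics and FLT3L for 9 days. On day 9, compound in DMSO or 0.1% DMSO was added. After 12 h, supernatant IFN-γ and IL-23 were measured by ELISA. Three independent experiments.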

Experiment [7] is filed under the species Mus musculus. Nature of the experiment: Antipsoriatic activity in K14-VEGF transgenic mouse model of psoriasis assessed as decrease in CD31 expression in psoriatic lesion at 0.05% applied tropically over lesion for continuous 29 days by immunohistochemical analysis relative to vehicle control. Further details: scale not given: the % may be the effect or the level left. It is filed as functional. The essentials:
as §1

In experiment [8] the target is T1, Receptor-type tyrosine-protein kinase FLT3 (Mus musculus). Nature of the experiment: Inhibition of FLT3 in Balb/c mouse BMDCs assessed as suppression of FLT3L-induced mDC formation measured as lower right quadrant cells level treated on day 9 post 9 days of FLT3L-stimulation measured after 24 hrs by CD11c PerCP and I-A/I-E (MHC class II) FITC staining based flow cytometric analysis (reference value: 3.49%). Further details: scale not given: the % may be the effect or the level left. Put shortly: as §2

Experiment [9] shares this target. Nature of the experiment: Inhibition of FLT3 in Balb/c mouse BMDCs assessed as suppression of FLT3L-induced pDC formation measured as upper right quadrant cells level treated on day 9 post 9 days of FLT3L-stimulation measured after 24 hrs by CD11c PerCP and CD45R/B220 FITC staining based flow cytometric analysis (reference value: 14.9%). Further details: scale not given: the % may be the effect or the level left. The essentials: as §2

The species named for experiment [10] is Mus musculus. Nature of the experiment: Antipsoriatic activity in K14-VEGF transgenic mouse model of psoriasis assessed as lower left quadrant FLT3+/CD11c+/MHC-II+ mDC cells in psoriatic plaque lesion at 0.05% applied tropically over lesion for continuous 29 days by flow cytometric analysis (reference value: 1.09%).
Experiment [11] deals with T1, Receptor-type tyrosine-protein kinase FLT3 (Mus musculus). Nature of the experiment: Inhibition of FLT3 in Balb/c mouse BMDCs assessed as suppression of FLT3L-induced mDC formation measured as upper left quadrant cells level treated on day 9 post 9 days of FLT3L-stimulation measured after 24 hrs by CD11c PerCP and I-A/I-E (MHC class II) FITC staining based flow cytometric analysis (reference value: 31.8%). Further details: scale not given: the % may be the effect or the level left. Put shortly: as §2

The species entered for experiment [12] is Mus musculus. Nature of the experiment: Antipsoriatic activity in K14-VEGF transgenic mouse model of psoriasis assessed as lower left quadrant FLT3+/CD11c+/MHC-II+ mDC cells in psoriatic plaque lesion at 0.05% applied tropically over lesion for continuous 29 days by flow cytometric analysis (reference value: 35.2%).

Molecules are shown by their SMILES. Activity calls are given as the source filed them. No cut-off for these calls is given here.

With `CC(C)(C)c1cc(NC(=O)Nc2ccc(Oc3ncnc4[nH]ncc34)c(F)c2)no1`, the Activity in [1] came out at 79%; in experiment [3], 40.3%; in experiment [4], 5.18%; in experiment [5], 9.6%; in experiment [7] it was 94%; in experiment [8], 5.15%. Further, the Activity in experiment [9] was 7.84%; in experiment [10] it was 1.54%; in experiment [11], 23.5%; in experiment [12] it was 8.58%. The inhibition result in experiment [2] and in experiment [6] was “Active” throughout.
